In ChEMBL document CHEMBL3286292, “Synthesis and antimicrobial activity of amine linked bis- and tris-heterocycles” (2014):
Activity calls are given as the source filed them. The calls are words filed in the database; no cut-off is given here.

Legend:
Format in all cases: functional
Pseudomonas aeruginosa [1] = test: Antibacterial activity against Pseudomonas aeruginosa assessed as growth inhibition at 50 ug/well after 24 hrs by agar well diffusion method; conditions: for zone of inhibition at 50 µg/disc: read-out: DIZ
How it was run: (§1)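 Agar well diffusion on […] swabbed with a 24 h broth culture. Samples were dissolved in DMSO and loaded at three per-well amounts into 6 mm wells. Incubation was 37 °C for 24 h, then inhibition zone diameter was read in mm. DMSO served as the negative control. Runs were in duplicate and averaged.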

Staphylococcus aureus [2] = test: Antibacterial activity against Staphylococcus aureus assessed as growth inhibition at 50 ug/well after 24 hrs by agar well diffusion method; conditions: for zone of inhibition at 50 µg/disc: read-out: DIZ; how it was run: as §1
Aspergillus niger [3] = test: Antifungal activity against Aspergillus niger assessed as inhibition of spore germination at 25 ug/well after 48 hrs by agar well diffusion method; conditions: for zone of inhibition at 25 µg/disc: read-out: DIZ
How it was run: (§2)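 Well diffusion using 6 mm bored wells loaded with DMSO solutions at three per-well amounts, with a DMSO negative control. Plates were held at 28 °C for 48 h, then zone of inhibition diameter was measured in mm. Runs were in duplicate and averaged.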

Pseudomonas aeruginosa [4] = test: Antibacterial activity against Pseudomonas aeruginosa assessed as growth inhibition at 100 ug/well after 24 hrs by agar well diffusion method; conditions: for zone of inhibition at 100 µg/disc: read-out: DIZ; how it was run: as §1
Pseudomonas aeruginosa [5] = test: Antibacterial activity against Pseudomonas aeruginosa assessed as growth inhibition at 25 ug/well after 24 hrs by agar well diffusion method; conditions: for zone of inhibition at 25 µg/disc: read-out: DIZ; how it was run: as §1
Bacillus subtilis [6] = test: Antibacterial activity against Bacillus subtilis assessed as growth inhibition at 100 ug/well after 24 hrs by agar well diffusion method; conditions: for zone of inhibition at 100 µg/disc: read-out: DIZ; how it was run: as §1
Klebsiella pneumoniae [7] = test: Antibacterial activity against Klebsiella pneumoniae assessed as growth inhibition at 25 ug/well after 24 hrs by agar well diffusion method; conditions: for zone of inhibition at 25 µg/disc: read-out: DIZ; how it was run: as §1
Klebsiella pneumoniae [8] = test: Antibacterial activity against Klebsiella pneumoniae assessed as growth inhibition at 100 ug/well after 24 hrs by agar well diffusion method; conditions: for zone of inhibition at 100 µg/disc: read-out: DIZ; how it was run: as §1
Klebsiella pneumoniae [9] = test: Antibacterial activity against Klebsiella pneumoniae assessed as growth inhibition at 50 ug/well after 24 hrs by agar well diffusion method; conditions: for zone of inhibition at 50 µg/disc: read-out: DIZ; how it was run: as §1
Bacillus subtilis [10] = test: Antibacterial activity against Bacillus subtilis assessed as growth inhibition at 50 ug/well after 24 hrs by agar well diffusion method; conditions: for zone of inhibition at 50 µg/disc: read-out: DIZ; how it was run: as §1
Staphylococcus aureus [11] = test: Antibacterial activity against Staphylococcus aureus assessed as growth inhibition at 25 ug/well after 24 hrs by agar well diffusion method; conditions: for zone of inhibition at 25 µg/disc: read-out: DIZ; how it was run: as §1
Bacillus subtilis [12] = test: Antibacterial activity against Bacillus subtilis assessed as growth inhibition at 25 ug/well after 24 hrs by agar well diffusion method; conditions: for zone of inhibition at 25 µg/disc: read-out: DIZ; how it was run: as §1
Aspergillus niger [13] = test: Antifungal activity against Aspergillus niger assessed as inhibition of spore germination at 50 ug/well after 48 hrs by agar well diffusion method; conditions: for zone of inhibition at 50 µg/disc: read-out: DIZ; how it was run: as §2
Staphylococcus aureus [14] = test: Antibacterial activity against Staphylococcus aureus assessed as growth inhibition at 100 ug/well after 24 hrs by agar well diffusion method; conditions: for zone of inhibition at 100 µg/disc: read-out: DIZ; how it was run: as §1
Aspergillus niger [15] = test: Antifungal activity against Aspergillus niger assessed as growth inhibition after 48 hrs by broth dilution method
How it was run: (§3)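 Tube broth dilution with nutrient broth as diluent. Compound dilutions were added to fungal cultures and incubated at 28 °C for 48 h. A solvent control without sample was included. MIC was the lowest concentration with no visible growth or turbidity.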

Penicillium chrysogenum = test: Antifungal activity against Penicillium chrysogenum assessed as growth inhibition after 48 hrs by broth dilution method; how it was run: as §3
Staphylococcus aureus [16] = test: Antibacterial activity against Staphylococcus aureus assessed as growth inhibition after 24 hrs by broth dilution method
How it was run: (§4)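 Tube broth dilution with fresh nutrient broth as diluent and a 24 h old bacterial culture. Compound dilutions were added to the tubes, which were incubated at 37 °C for 24 h. Solvent control without sample was run in parallel. MIC was the lowest concentration showing no visible turbidity.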

Pseudomonas aeruginosa [17] = test: Antibacterial activity against Pseudomonas aeruginosa assessed as growth inhibition after 24 hrs by broth dilution method; how it was run: as §4
Bacillus subtilis [18] = test: Antibacterial activity against Bacillus subtilis assessed as growth inhibition after 24 hrs by broth dilution method; how it was run: as §4
Klebsiella pneumoniae [19] = test: Antibacterial activity against Klebsiella pneumoniae assessed as growth inhibition after 24 hrs by broth dilution method; how it was run: as §4

| SMILES | growth inhibition (GI) (Pseudomonas aeruginosa [1]) | growth inhibition (GI) (Pseudomonas aeruginosa [4]) | growth inhibition (GI) (Pseudomonas aeruginosa [5]) | zone of inhibition at 50 µg/disc (Staphylococcus aureus [2]) | zone of inhibition at 25 µg/disc (Aspergillus niger [3]) | zone of inhibition at 100 µg/disc (Pseudomonas aeruginosa [4]) | zone of inhibition at 100 µg/disc (Bacillus subtilis [6]) | zone of inhibition at 25 µg/disc (Klebsiella pneumoniae [7]) | zone of inhibition at 100 µg/disc (Klebsiella pneumoniae [8]) | zone of inhibition at 50 µg/disc (Klebsiella pneumoniae [9]) | zone of inhibition at 50 µg/disc (Bacillus subtilis [10]) | zone of inhibition at 25 µg/disc (Staphylococcus aureus [11]) | zone of inhibition at 25 µg/disc (Bacillus subtilis [12]) | zone of inhibition at 50 µg/disc (Aspergillus niger [13]) | zone of inhibition at 100 µg/disc (Staphylococcus aureus [14]) | zone of inhibition at 50 µg/disc (Pseudomonas aeruginosa [1]) | zone of inhibition at 25 µg/disc (Pseudomonas aeruginosa [5]) | other results |
| --- | --- | --- | --- | --- | --- | --- | --- | --- | --- | --- | --- | --- | --- | --- | --- | --- | --- | --- |
| NC(=S)N1N=C(Nc2nc(-c3ccc(Cl)cc3)cs2)C[C@@H]1c1ccc(Cl)cc1 | inactive | inactive | inactive |  |  |  |  |  |  |  |  |  |  |  |  |  |  | growth inhibition (GI) (Staphylococcus aureus [2]): inactive; growth inhibition (GI) (Aspergillus niger [3]): inactive; growth inhibition (GI) (Bacillus subtilis [6]): inactive; growth inhibition (GI) (Klebsiella pneumoniae [7]): inactive; growth inhibition (GI) (Klebsiella pneumoniae [8]): inactive; growth inhibition (GI) (Klebsiella pneumoniae [9]): inactive; growth inhibition (GI) (Bacillus subtilis [10]): inactive; growth inhibition (GI) (Staphylococcus aureus [11]): inactive; growth inhibition (GI) (Bacillus subtilis [12]): inactive; zone of inhibition (Aspergillus niger [13]): inactive; growth inhibition (GI) (Staphylococcus aureus [14]): inactive |
| CC(=O)N1CCN(c2ccc(OCC3COC(Cn4ccnc4)(c4ccc(Cl)cc4Cl)O3)cc2)CC1 (stereo unspecified) [KETOCONAZOLE] |  |  |  |  |  |  |  |  |  |  |  |  |  |  |  |  |  | MIC (Aspergillus niger [15]): 6.25 µg; MIC (Penicillium chrysogenum): 12.5 µg |
| c1ccc(-c2coc(Nc3cc(-c4ccccc4)n(-c4nc(-c5ccccc5)cs4)n3)n2)cc1 | inactive |  | inactive | 10 mm | 9 mm | 6 mm | 12 mm | 8 mm | 13 mm | 10 mm | 10 mm | 8 mm | 8 mm | 10 mm | 13 mm |  |  |  |
| NC(=S)n1nc(Nc2nc(-c3ccccc3)c[nH]2)cc1-c1ccccc1 |  |  |  | 20 mm | 19 mm | 14 mm | 22 mm | 19 mm | 24 mm | 20 mm | 20 mm | 18 mm | 18 mm | 20 mm | 23 mm | 12 mm | 10 mm |  |
| O=C(N[C@H](CO)[C@H](O)c1ccc([N+](=O)[O-])cc1)C(Cl)Cl [CHLORAMPHENICOL] |  |  |  | 33 mm | 31 mm | 30 mm | 38 mm | 38 mm | 42 mm | 40 mm | 34 mm | 30 mm | 32 mm | 33 mm | 35 mm | 27 mm | 25 mm | MIC (Staphylococcus aureus [16]): 6.25 µg; MIC (Pseudomonas aeruginosa [17]): 6.25 µg; MIC (Bacillus subtilis [18]): 6.25 µg; MIC (Klebsiella pneumoniae [19]): 12.5 µg |
| NC(=S)N1N=C(Nc2nc(-c3ccccc3)cs2)C[C@@H]1c1ccccc1 | inactive | inactive | inactive |  |  |  |  |  |  |  |  |  |  |  |  |  |  | growth inhibition (GI) (Staphylococcus aureus [2]): inactive; growth inhibition (GI) (Aspergillus niger [3]): inactive; growth inhibition (GI) (Bacillus subtilis [6]): inactive; growth inhibition (GI) (Klebsiella pneumoniae [7]): inactive; growth inhibition (GI) (Klebsiella pneumoniae [8]): inactive; growth inhibition (GI) (Klebsiella pneumoniae [9]): inactive; growth inhibition (GI) (Bacillus subtilis [10]): inactive; growth inhibition (GI) (Staphylococcus aureus [11]): inactive; growth inhibition (GI) (Bacillus subtilis [12]): inactive; zone of inhibition (Aspergillus niger [13]): inactive; growth inhibition (GI) (Staphylococcus aureus [14]): inactive |
| NC(=S)n1nc(Nc2nc(-c3ccccc3)co2)cc1-c1ccccc1 | inactive | inactive | inactive | 8 mm | 8 mm |  | 11 mm | 7 mm | 12 mm | 9 mm | 9 mm | 6 mm | 7 mm | 9 mm | 10 mm |  |  |  |
| Cc1ccc(-c2c[nH]c(Nc3cc(-c4ccc(C)cc4)n(C(N)=S)n3)n2)cc1 | inactive |  | inactive | 12 mm | 14 mm | 7 mm | 13 mm | 10 mm | 14 mm | 12 mm | 10 mm | 10 mm | 9 mm | 15 mm | 14 mm |  |  |  |
| Cc1ccc(-c2csc(Nc3cc(-c4ccc(C)cc4)n(-c4nc(-c5ccc(C)cc5)cs4)n3)n2)cc1 |  |  |  | 15 mm | 15 mm | 11 mm | 18 mm | 14 mm | 18 mm | 15 mm | 15 mm | 14 mm | 14 mm | 16 mm | 18 mm | 8 mm | 7 mm |  |
| NC(=S)N1N=C(Nc2nc(-c3ccccc3)co2)C[C@@H]1c1ccccc1 | inactive | inactive | inactive |  |  |  |  |  |  |  |  |  |  |  |  |  |  | growth inhibition (GI) (Staphylococcus aureus [2]): inactive; growth inhibition (GI) (Aspergillus niger [3]): inactive; growth inhibition (GI) (Bacillus subtilis [6]): inactive; growth inhibition (GI) (Klebsiella pneumoniae [7]): inactive; growth inhibition (GI) (Klebsiella pneumoniae [8]): inactive; growth inhibition (GI) (Klebsiella pneumoniae [9]): inactive; growth inhibition (GI) (Bacillus subtilis [10]): inactive; growth inhibition (GI) (Staphylococcus aureus [11]): inactive; growth inhibition (GI) (Bacillus subtilis [12]): inactive; zone of inhibition (Aspergillus niger [13]): inactive; growth inhibition (GI) (Staphylococcus aureus [14]): inactive |
| NC(=S)n1nc(Nc2nc(-c3ccc(Cl)cc3)c[nH]2)cc1-c1ccc(Cl)cc1 |  |  |  | 23 mm | 22 mm | 15 mm | 23 mm | 20 mm | 26 mm | 22 mm | 21 mm | 21 mm | 19 mm | 24 mm | 25 mm | 13 mm | 11 mm |  |
